Assay outcomes from PubChem BioAssay.
SENP7 inh – SENP7 protease inhibition; recombinant SENP7, Z-RLRGG-aminoluciferin luminescence, 40 min; hit rate 1.5% among 330,000; inhibition, % at 5 µM; Q9BQF6;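 active = inhibition above about 50% at the single test dose, limit read from the data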;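 note: plate controls were DMSO with enzyme for no effect and no enzyme buffer wells for full effect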
SENP8 block-1 – SENP8 protease inhibition | Q96LD8 | purified SENP8, Z-RLRGG-aminoluciferin cleavage, luminescence | inhibition, % at 10 µM | hit rate 1.2% among 330,000; in the data active = inhibition above about 50%
SENP1 inh – inhibitors of human SENP1 SUMO protease catalytic domain | Q9P0U3 | recombinant SENP1 catalytic domain, CyPet-SUMO1-YPet FRET cleavage | inhibition, % at 10 µM | hit rate 0.21% among 360,000;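 active = inhibition at least 30% at 10 µM, raw YFP signal under a set limit, fluorescence ratio 0.5 to 1.5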;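 note: 0% = enzyme with DMSO and 100% = no enzyme wells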
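Test system: hSENP1 catalytic domain, recombinant; Amount: 20 pM final SENP1 enzyme; Medium: Tris pH 8 buffer plus EDTA, NaCl, BME, BSA, NP40, catalase; Schedule: 50 min enzyme reaction, room temperature, light-protected; Technique: FRET fluorescence in CFP and YFP emission channels; Controls: no-enzyme wells low, DMSO-plus-enzyme wells high control.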
SENP8 block-2 – blocks human SENP8 cleavage of Nedd8 substrate. Q96LD8. recombinant SENP8, Nedd8 substrate fluorescence. inhibition, % at 20 µM. hit rate 0.64% among 360,000. AID 602440; in the data active = inhibition mostly above about 40%, no sharp cut-off; inactive = mostly below about 27%
SENP6 inh – inhibitors of human SENP6 protease; hit rate 1.8% among 330,000; Recombinant SENP6 catalytic domain, aminoluciferin luminescence; Q9GZR1; inhibition, % at 10 µM;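 active = inhibition above about 50% at the single tested dose, limit read from the data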;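 note: plate controls were DMSO wells with enzyme for no effect and DMSO wells lacking enzyme for full effect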
Target sequence (Q9GZR1 628-1112 limits assumed): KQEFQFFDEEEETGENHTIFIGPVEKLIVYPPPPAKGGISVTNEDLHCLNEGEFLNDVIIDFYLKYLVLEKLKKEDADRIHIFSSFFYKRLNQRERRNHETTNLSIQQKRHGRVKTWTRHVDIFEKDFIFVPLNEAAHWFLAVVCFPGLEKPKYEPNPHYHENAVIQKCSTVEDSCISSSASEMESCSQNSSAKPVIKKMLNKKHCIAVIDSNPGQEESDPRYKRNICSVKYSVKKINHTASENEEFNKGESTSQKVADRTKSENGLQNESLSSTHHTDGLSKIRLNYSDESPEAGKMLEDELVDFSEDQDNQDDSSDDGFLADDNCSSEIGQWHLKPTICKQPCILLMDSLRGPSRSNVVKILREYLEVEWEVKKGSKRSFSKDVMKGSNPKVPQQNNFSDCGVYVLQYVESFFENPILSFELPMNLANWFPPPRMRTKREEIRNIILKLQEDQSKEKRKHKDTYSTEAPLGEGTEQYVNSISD
SENP8 confirm – confirmation of human SENP8 protease inhibitors; inhibition, % at 12.5 µM; hit rate 40% among 6,200; shares compounds with SENP7 inh; Recombinant SENP8, Z-RLRGG-aminoluciferin luminescence, 60 min; AID 488912;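 active = mean inhibition across replicates above about 50%, limit read from the data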
SENP6 conf – human SENP6 inhibition, confirmed. shares compounds with SENP7 inh. recombinant SENP6, Z-RLRGG-aminoluciferin luminescence. inhibition, % at 12.5 µM. hit rate 58% among 6,200
SENP7 conf – human SENP7 inhibition, confirmed; shares compounds with SENP7 inh; hit rate 69% among 6,200; AID 488917; recombinant SENP7, Z-RLRGG-aminoluciferin luminescence, 40 min; inhibition, % at 12.5 µM
Casp3 select – selectivity test for SENP inhibitors: human caspase-3 inhibition. purified caspase-3, Z-DEVD-aminoluciferin luminescence, 60 min. hit rate 60% among 6,200. inhibition, % at 12.5 µM. shares compounds with SENP7 inh;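 active = mean inhibition above about 50%, limit read from the data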;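 note: plate controls were enzyme with DMSO for no effect and wells without caspase-3 for full effect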
Target sequence (P42574 28-227 limits assumed): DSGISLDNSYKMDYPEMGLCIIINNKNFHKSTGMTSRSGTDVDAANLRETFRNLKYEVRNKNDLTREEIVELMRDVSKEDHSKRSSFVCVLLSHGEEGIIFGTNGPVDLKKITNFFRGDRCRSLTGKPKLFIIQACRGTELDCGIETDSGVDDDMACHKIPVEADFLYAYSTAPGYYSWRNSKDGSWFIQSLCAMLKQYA
Luc interf – luminescence interference (SENP counter-screen). Pre-incubated SENP8/Z-RLRGG-aminoluciferin, luciferase luminescence interference. hit rate 39% among 6,200. shares compounds with SENP7 inh. AID 488919. inhibition, % at 12.5 µM;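 active = mean inhibition above about 50% when retested at one dose, limit read from the data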;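 note: plate controls were DMSO wells with completed reaction for no effect and substrate without enzyme for full effect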
Starred values were filed as active, the others as inactive; · = no result given. In the library only some 2.5% were active in any assay of this set; here they are far more common.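 Rule for the calls, unless noted: active = mean inhibition above about 50% in the one-dose retest (limit read from the data); inactive = the rest.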

SMILES | SENP7 inh | SENP8 block-1 | SENP1 inh | SENP8 block-2 | SENP6 inh | SENP8 confirm | SENP6 conf | SENP7 conf | Casp3 select | Luc interf
C=C1C(=O)C23C(O)C1CCC2C12COC3(O)C(O)C1C(C)(C)CCC2O (stereo not given) | · | · | 1 | 4 | · | · | · | · | · | ·
O=C(c1cc(-c2ccc(Cl)cc2Cl)on1)N1CCCCCC1 | 54* | 55* | 1 | 6 | 73* | 62* | 60* | 82* | 46 | 45
O=c1cc(CO)occ1OCc1cccc(F)c1 | -8 | 0 | 3 | 13 | -6 | · | · | · | · | ·
CC(/C=N/Nc1nc(C)cc(=O)[nH]1)=C\c1ccccc1 | 14 | 1 | 1 | -93 | 20 | · | · | · | · | ·
CC1=NN(c2nc(-c3ccc(Cl)cc3)cs2)C(=O)C1 | 9 | -3 | 2 | 27 | 37 | · | · | · | · | ·
Cc1cccc(OC(C)C(=O)N2CCN(Cc3ccc4c(c3)OCO4)CC2)c1 (stereo not given) | -9 | -4 | 1 | 1 | -11 | · | · | · | · | ·
CC(C)c1ccc(C2c3[nH]c4ccccc4c3C[C@H]3C(=O)N(c4ccccc4C(=O)N4CCC(C(=O)O)CC4)C(=O)N23)cc1 (stereo not given in full) | 3 | -4 | -34 | 33 | 1 | · | · | · | · | ·
CCOc1ccc(C(=O)Nc2cc(C)on2)cc1 | 54* | 13 | 4 | 10 | 47 | -24 | 17 | 57* | 74* | -6
Cc1ccc(N/C=C/C(=O)c2cccs2)cc1C | 83* | 85* | -24 | -143 | 88* | 91* | 92* | 100* | 84* | 85*
O=C(O)/C(=C\c1ccc(-c2ccccc2[N+](=O)[O-])o1)c1ccccc1 | 0 | 48 | 1 | 2 | 58* | 60* | 66* | 74* | 59* | 54*
COc1ccccc1CNC(=O)[C@H](C)NC(=O)C1CCN(C(=O)[C@@H](N)Cc2ccccc2)CC1 | -4 | 3 | 1 | 18 | -19 | · | · | · | · | ·
CC(C)c1ccc(/C=C/C2=NNC(=O)CC2)cc1 | 48 | 27 | 1 | 3 | 48 | · | · | · | · | ·
Clc1ccccc1-c1nc(-c2cccnc2)no1 | 81* | 64* | 0 | 30 | 84* | 9 | 72* | 93* | 77* | 64*
O=C(N/N=C\c1ccc(Sc2ccccn2)o1)c1cccc(F)c1 | 9 | -6 | 0 | -66 | -8 | · | · | · | · | ·
O=C(N(c1ccccc1)c1ccccc1)N(c1ccccc1)c1ccccc1 | 0 | -7 | 0 | -13 | -29 | · | · | · | · | ·
COc1cccc(C(=O)Nc2ccc(NC(=O)C3CC3)cn2)c1 | 82* | 60* | 2 | 22 | 85* | 69* | 69* | 89* | 89* | 12
Cc1ccc(CSc2nnc(SCC(=O)N/N=C/c3c(C)nn(-c4ccccc4)c3C)s2)cc1 | 55* | 41 | 3 | 16 | 75* | 12 | 26 | 39 | 12 | 6
Cc1ccc(N=Cc2sc(O)c3ccccc23)cc1 | 76* | 86* | -24 | -60 | 68* | 90* | 92* | 100* | 74* | 47
CCOCC(=O)Nc1nc2ccc(C)cc2s1 | 60* | 42 | 0 | 9 | 49 | 30 | 31 | 75* | 72* | 55*
COc1ccc2c(c1)Cc1cc(NC(=O)c3ccccc3-c3ccccc3C(=O)O)ccc1-2 | · | · | 0 | -13 | · | · | · | · | · | ·
CCNC(=O)C1(C)CCCN(C(=O)c2sc(-c3ccccc3)nc2C)C1 (stereo not given) | · | · | 0 | 10 | · | · | · | · | · | ·
S=C(NCc1ccccc1)Nc1cccc2cnccc12 | -2 | -9 | 3 | -4 | -18 | · | · | · | · | ·
C/C(CC(C)C)=N/Nc1ccc([N+](=O)[O-])cc1[N+](=O)[O-] | -2 | 0 | 3 | 34 | -26 | · | · | · | · | ·
COc1cc(NC(=O)c2cccc(Br)c2)nc(OC)n1 | 37 | 26 | 0 | 11 | 54* | 39 | 36 | 68* | 40 | 38
O=c1c(Cl)c(NCCCO)cnn1-c1nc2ccccc2[nH]1 | 69* | 50 | 2 | -358 | 62* | 59* | 56* | 85* | 89* | 36
SMILES | SENP7 inh | SENP8 block-1 | SENP1 inh | SENP8 block-2 | SENP6 inh | SENP8 confirm | SENP6 conf | SENP7 conf | Casp3 select | Luc interf
O=C(O)c1ccc(CN2C[C@@H](CO)O[C@@H](n3cnc4c(NCc5ccc(F)cc5)ncnc43)C2)cc1 | · | · | 0 | 4 | · | · | · | · | · | ·
O=[N+]([O-])c1ccc(-c2cn(-c3ccc(Cl)cc3)cn2)cc1 | · | · | 35 | 7 | · | · | · | · | · | ·
COc1ccc(NC(=O)CC2Nc3cccc4cccc(c34)NC2=O)cc1 (stereo not given) | 67* | 59* | -23 | -64 | 93* | 3 | 4 | 12 | 8 | 2
Cc1cc(N2CCCCC2)n2ncc(-c3ccccc3)c2n1 | 53* | 29 | -1 | -484 | 50* | 36 | 43 | 75* | 32 | 24
Cc1[nH]c(=O)c(C#N)c(C)c1CCC(=O)NCc1ccc(Cl)cc1 | -7 | -6 | 0 | -71 | 11 | · | · | · | · | ·
CC(C)=CC(=O)Nc1ccc(Br)cc1 | 54* | 16 | 0 | -4 | 47 | 49 | 48 | 83* | 61* | 60*
O=C(Nc1cccc(O)c1)c1cc(-c2cccs2)on1 | 75* | 85* | 2 | 17 | 94* | 94* | 94* | 100* | 92* | 95*
COc1ccc(NC(=O)CCn2c(=S)[nH]c3ccccc3c2=O)cc1Cl | · | · | 4 | 19 | · | · | · | · | · | ·
Cc1ccc(C)c(NC(=S)Nc2cccnc2)c1 | 9 | -1 | 3 | -8 | 15 | · | · | · | · | ·
CCSc1nsc(NC(=O)Nc2ccc(F)cc2F)n1 | 12 | 22 | 0 | 3 | 52* | 25 | 23 | 65* | 34 | 15
Cc1cccnc1NC(=O)c1cc2ccccc2oc1=O | 91* | 5 | -8 | -20 | 20 | 53* | 52* | 80* | 68* | 24
CC(=O)/C(N=Nc1ccc(C(=O)O)cc1[N+](=O)[O-])=C(\C)O | 59* | 51* | 3 | 24 | -5 | 54* | 51* | 84* | 92* | 64*
O=C1NC[C@H](CCCCN2CCN(Cc3ccccc3)C(=O)C2=O)N(CCC2CCCCC2)C1=O | · | · | 1 | 12 | · | · | · | · | · | ·
Cc1ccc2c(c1)COc1c3ccc(C(=O)N4CCCCC4)cc3nn1-2 | 80* | 81* | 3 | -33 | 84* | 45 | 87* | 96* | 86* | 18
Nc1c(C(=O)c2ccc(Cl)cc2)sc2nsc(SCCN3CCOCC3)c12 | -2 | 0 | -38 | 38 | -11 | · | · | · | · | ·
